Common to all, as to assay type: functional, cell-based
In assay [1] the test system is M19-MEL. As to the kind of experiment: In vitro cytotoxicity against human tumor M19 cell line (melanoma cancer). The method in brief: (§1)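 Cells kept in log-phase culture in RPMI 1640 with Hepes and phenol red, 10% FCS, penicillin 100 IU/mL and streptomycin 100 µg/mL. Complexes dissolved in water and diluted in full medium, then added after 48 h preincubation in 96-well plates. Incubation 120 h at 37 °C, 8.5% CO2. IC50 read by sulforhodamine-B microculture test.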

In assay [2] the test system is IGROV-1. The experiment in a line: In vitro cytotoxicity against human tumor IGROV cell line (ovarian cancer). An outline of the steps: as §1
Assay [3] relates to NCI-H226. As to the kind of experiment: In vitro cytotoxicity against human tumor H226 cell line (nonsmall cell lung cancer). An outline of the steps: as §1
The subject of assay [4] is L1210. The experiment in a line: In vitro cytotoxicity against mouse tumor L1210 cell line (resistant to Cisplatin). An outline of the steps:
(§2)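 Suspension culture in RPMI 1640 with 10% heat-inactivated fetal calf serum, no antibiotics, 37 °C, 5% CO2. Cells seeded at 10^5 cells/mL in 96-well plates and exposed 48 h to a range of platinum complex concentrations. MTT added, 4 h at 37 °C, then wash with PBS. Dye taken up in 2-propanol, absorbance read at 570 nm. IC50 taken as 50% absorbance drop versus drug-free control.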

Assay [5] concerns EVSA-T. As to the kind of experiment: In vitro cytotoxicity against human tumor EVSA-T cell line (breast cancer). The method in brief: as §1
Assay [6] concerns MCF7. The experiment in a line: In vitro cytotoxicity against human tumor MCF-7 cell line (breast cancer). An outline of the steps: as §1
Assay [7] deals with WiDr. The experiment in a line: In vitro cytotoxicity against human tumor WIDR cell line (colon cancer). The method in brief:
as §1

In assay [8] the test system is A498. As to the kind of experiment: In vitro cytotoxicity against human tumor A498 cell line (renal cancer). The method in brief:
as §1

In assay [9] the test system is L1210. As to the kind of experiment: In vitro cytotoxicity against mouse tumor L1210 cell line (sensitive to Cisplatin). The method in brief: as §2
In assay [10] the test system is L1210. As to the kind of experiment: Ratio of in vitro cytotoxicity against mouse tumor L1210 cell line (resistant to Cisplatin) to that of sensitive L1210 cell line. The method in brief: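 Resistant and sensitive L1210 cells in suspension culture, RPMI 1640 with 10% heat-inactivated FCS, no antibiotics, 37 °C, 5% CO2. Cells seeded at 10^5 cells/mL and exposed 48 h to platinum complexes. MTT read at 570 nm after solubilizing in 2-propanol. IC50 is 50% absorbance drop versus control; ratio is resistant IC50 over sensitive IC50.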

The values that follow come from ChEMBL document CHEMBL1136742, “New isomeric azine-bridged dinuclear platinum(II) complexes circumvent cross-resistance to cisplatin” (J Med Chem, 2003).

What is called IC50 is the point on the concentration scale where inhibition reaches its midpoint.

Take “[{cis-Pt(NH3)2Cl}2(-pdn)](NO3)2 [listing 1 of 2 here]”: the IC50 in assay [1] is 7.2 µM; in assay [2] it was 0.2 µM; in [3], greater than 85.2 µM; in assay [4], 21.3 µM; in assay [5] it was greater than 85.2 µM; in [6], 23 µM. Moreover, the half-inhibitory concentration (IC50) in assay [7] worked out at 13.3 µM; in assay [8], 53 µM; in assay [9], 5.7 µM.

With “[{cis-Pt(NH3)2Cl}2(-pzn)]Cl2 [listing 1 of 2 here]”, the half-inhibitory concentration (IC50) in assay [1] is 21.4 µM; in assay [2], 0.8 µM; in [3], greater than 91.9 µM; in assay [4] it was 2.5 µM; in [5] it was 42.5 µM; in assay [6], 15.5 µM. Also, the IC50 in assay [7] was found to be 2 µM; in assay [8] it was 54.1 µM; in [9], 1.2 µM.

As to “[{cis-Pt(NH3)2Cl}2(-pdn)](NO3)2 [listing 2 of 2 here]”, the Ratio in [10] is 3.7.

On to “[{cis-Pt(NH3)2Cl}2(-pzn)](NO3)2 [listing 1 of 2 here]”, for which the IC50 is 20.9 µM in [1]; 1 µM in [2]; greater than 85.2 µM in assay [3]; 3.5 µM in assay [4]; 47 µM in assay [5]; 17 µM in assay [6]. Further, the 50% inhibitory concentration (IC50) in assay [7] was 2.4 µM; in assay [8] it was 63.5 µM; in assay [9] it was 1 µM.

For the substance “[{cis-Pt(NH3)2Cl}2(-pzn)]Cl2 [listing 2 of 2 here]”, in assay [10], the Ratio worked out at 2.1.

Turning to CISPLATIN [listing 1 of 2 here], the IC50 in assay [1] was determined as 1.9 µM; in [2], 0.6 µM; in assay [3], 10.9 µM; in assay [5], 1.4 µM; in assay [6], 2.3 µM; in assay [7] it was 3.2 µM. The IC50 in assay [8] amounted to 7.5 µM; in assay [9], 2.2 µM.

As for CISPLATIN [listing 2 of 2 here], in assay [10], the Ratio was 6.6.

For “[{cis-Pt(NH3)2Cl}2(-pzn)](NO3)2 [listing 2 of 2 here]”, the Ratio in assay [10] came to 3.5.
